Measurements from ChEMBL document CHEMBL1926657, “Novel bioactive metabolites of dipyrone (metamizol)” (Bioorg Med Chem, 2012).
Activity calls are given as the source filed them. No cut-off for these calls is given here.

Tests used:
[1] = biological target: T1, Transient receptor potential cation channel subfamily V member 1 (Homo sapiens, UniProt Q8NER1); experiment: Inhibition of TRPV1
Cannabinoid receptor 2 = Cannabinoid receptor 2 (Homo sapiens, UniProt P34972); experiment: Displacement of [3H]CP-55940 from human recombinant CB2 receptor expressed in HEK cells; format: cell-based, HEK293
Cannabinoid receptor 2, sequence (P34972 whole entry): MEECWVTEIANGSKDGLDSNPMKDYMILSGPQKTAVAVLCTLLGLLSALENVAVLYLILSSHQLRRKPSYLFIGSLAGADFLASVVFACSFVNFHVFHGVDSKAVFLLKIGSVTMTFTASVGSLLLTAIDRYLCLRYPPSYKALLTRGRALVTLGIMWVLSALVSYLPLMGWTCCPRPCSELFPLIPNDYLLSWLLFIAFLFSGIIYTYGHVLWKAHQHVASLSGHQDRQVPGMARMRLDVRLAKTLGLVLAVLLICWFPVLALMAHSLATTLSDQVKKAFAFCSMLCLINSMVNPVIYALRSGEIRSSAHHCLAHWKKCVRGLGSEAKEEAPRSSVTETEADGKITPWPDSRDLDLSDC

Mus musculus [2] = species: Mus musculus; experiment: Inhibition of COX-mediated PGE2 production in C57BL/6 mouse brain homogenate at 100 nM to 100 uM; format: tissue-based
How it was run: (§1)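 Mouse brain homogenate (20 µg) made on ice in 50 mM Tris pH 7.4 with 1 mM phenol and protease inhibitors, then incubated with inhibitor or vehicle. Reaction started with 150 µM arachidonic acid at 37°C, stopped after 5 min by acidifying to pH 2.5 with 1% formic acid. Prostanoids extracted in ethyl acetate/hexane (7:1), and PGE2 or 6-keto-PGF1α quantified by GC-MS/MS.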

Cannabinoid receptor 1 = Cannabinoid receptor 1 (Homo sapiens, UniProt P21554); experiment: Displacement of [3H]CP-55940 from human recombinant CB1 receptor expressed in HEK cells; format: cell-based, HEK293
Cannabinoid receptor 1, sequence (P21554 whole entry): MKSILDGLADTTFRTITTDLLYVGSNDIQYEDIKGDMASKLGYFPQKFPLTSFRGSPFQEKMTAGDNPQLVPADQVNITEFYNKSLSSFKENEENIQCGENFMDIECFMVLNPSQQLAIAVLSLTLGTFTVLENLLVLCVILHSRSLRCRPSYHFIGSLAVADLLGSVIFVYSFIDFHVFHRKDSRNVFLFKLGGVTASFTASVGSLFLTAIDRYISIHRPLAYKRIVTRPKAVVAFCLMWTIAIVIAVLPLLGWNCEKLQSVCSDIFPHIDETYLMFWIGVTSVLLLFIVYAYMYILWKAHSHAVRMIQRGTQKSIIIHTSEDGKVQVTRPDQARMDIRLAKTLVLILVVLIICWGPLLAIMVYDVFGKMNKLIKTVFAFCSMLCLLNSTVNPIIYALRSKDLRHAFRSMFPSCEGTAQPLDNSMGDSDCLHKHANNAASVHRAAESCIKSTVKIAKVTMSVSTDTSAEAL

Mus musculus [3] = species: Mus musculus; experiment: Inhibition of PGE2 production in LPS-stimulated COX-1 knockout C57BL/6 mouse brain homogenate at 0.8 uM measured after 6 hrs; format: functional
How it was run: (§2)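 COX-1−/− or COX-2−/− mice injected i.p. with LPS 50 µg kg−1; brains taken 6 h later and homogenised in Tris pH 7.4/phenol/protease-inhibitor buffer. COX activity measured with inhibitor or vehicle: 150 µM arachidonic acid, 37°C, 5 min, formic acid stop to pH 2.5. PGE2 extracted in ethyl acetate/hexane and measured by GC-MS/MS.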

Mus musculus [4] = species: Mus musculus; experiment: (§3) Inhibition of COX-mediated PGE2 production in C57BL/6 mouse brain homogenate; format: tissue-based; how it was run: as §1
[5] = as §3; format: tissue-based; how it was run: as §1
Mus musculus [6] = species: Mus musculus; experiment: Ratio of IC50 for COX-mediated PGE2 production in C57BL/6 mouse brain homogenate measured after 6 hrs in absence of FAAH inhibitor URB532 to IC50 for COX-mediated PGE2 production in C57BL/6 mouse brain homogenate measured after 6 hrs in presence of FAAH inhibitor URB532; format: tissue-based
Mus musculus [7] = species: Mus musculus; experiment: Inhibition of PGE2 production in LPS-stimulated COX-2 knockout C57BL/6 mouse brain homogenate measured after 6 hrs; format: functional; conditions: C57BL/6, Brain; how it was run: as §2
Mus musculus [8] = species: Mus musculus; experiment: (§4) Inhibition of COX-mediated 6-keto-PGF1alpha production in C57BL/6 mouse brain homogenate; format: tissue-based; how it was run: as §1
[9] = as §4; format: tissue-based; how it was run: as §1
Mus musculus [10] = species: Mus musculus; experiment: Inhibition of PGE2 production in LPS-stimulated COX-1 knockout C57BL/6 mouse brain homogenate measured after 6 hrs; format: functional; conditions: C57BL/6, Brain; how it was run: as §2
Mus musculus [11] = species: Mus musculus; experiment: Inhibition of PGE2 production in LPS-stimulated COX-2 knockout C57BL/6 mouse brain homogenate at 0.4 uM measured after 6 hrs; format: functional; how it was run: as §2
[12] = Inhibition of COX-mediated PGE2 production in C57BL/6 mouse brain homogenate measured after 6 hrs in presence of FAAH inhibitor URB532; format: tissue-based
[13] = biological target: T2, Prostaglandin G/H synthase 2 (Mus musculus, UniProt Q05769); experiment: Inhibition of COX-2 in C57BL/6 mouse brain homogenate; format: tissue-based
T2 sequence (Q05769 whole entry): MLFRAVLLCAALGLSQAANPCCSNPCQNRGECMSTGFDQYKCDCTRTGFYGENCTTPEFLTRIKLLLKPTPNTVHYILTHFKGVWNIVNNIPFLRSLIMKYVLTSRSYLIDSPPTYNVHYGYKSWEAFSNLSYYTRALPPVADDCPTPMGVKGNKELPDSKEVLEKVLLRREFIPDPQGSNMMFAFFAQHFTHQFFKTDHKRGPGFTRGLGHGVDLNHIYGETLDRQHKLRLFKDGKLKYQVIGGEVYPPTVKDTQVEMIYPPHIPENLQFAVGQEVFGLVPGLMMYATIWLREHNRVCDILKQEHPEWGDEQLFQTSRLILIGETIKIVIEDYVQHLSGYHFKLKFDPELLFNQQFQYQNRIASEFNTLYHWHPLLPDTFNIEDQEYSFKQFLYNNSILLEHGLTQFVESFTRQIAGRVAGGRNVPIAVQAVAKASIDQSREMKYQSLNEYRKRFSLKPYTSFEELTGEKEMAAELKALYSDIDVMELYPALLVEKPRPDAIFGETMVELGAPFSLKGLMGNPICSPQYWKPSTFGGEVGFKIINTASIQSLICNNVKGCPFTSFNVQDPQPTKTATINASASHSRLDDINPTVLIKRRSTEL
How it was run: (§5)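 Brain homogenate from C57BL/6 mice was prepared on ice in 50 mM Tris pH 7.4 with 1 mM phenol and protease inhibitors. 20 µg of homogenate was incubated with inhibitor or vehicle. The reaction was started with 150 µM arachidonic acid at 37°C and stopped after 5 min with formic acid to pH 2.5. Prostanoids were extracted with ethyl acetate/hexane 7:1. PGE2 and 6-keto-PGF1α were measured by GC-MS/MS, and IC50 was determined.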

[14] = biological target: T3, Prostaglandin G/H synthase 1 (Mus musculus, UniProt P22437); experiment: Inhibition of COX-1 in C57BL/6 mouse brain homogenate; format: tissue-based; how it was run: as §5
T3 sequence (P22437 whole entry): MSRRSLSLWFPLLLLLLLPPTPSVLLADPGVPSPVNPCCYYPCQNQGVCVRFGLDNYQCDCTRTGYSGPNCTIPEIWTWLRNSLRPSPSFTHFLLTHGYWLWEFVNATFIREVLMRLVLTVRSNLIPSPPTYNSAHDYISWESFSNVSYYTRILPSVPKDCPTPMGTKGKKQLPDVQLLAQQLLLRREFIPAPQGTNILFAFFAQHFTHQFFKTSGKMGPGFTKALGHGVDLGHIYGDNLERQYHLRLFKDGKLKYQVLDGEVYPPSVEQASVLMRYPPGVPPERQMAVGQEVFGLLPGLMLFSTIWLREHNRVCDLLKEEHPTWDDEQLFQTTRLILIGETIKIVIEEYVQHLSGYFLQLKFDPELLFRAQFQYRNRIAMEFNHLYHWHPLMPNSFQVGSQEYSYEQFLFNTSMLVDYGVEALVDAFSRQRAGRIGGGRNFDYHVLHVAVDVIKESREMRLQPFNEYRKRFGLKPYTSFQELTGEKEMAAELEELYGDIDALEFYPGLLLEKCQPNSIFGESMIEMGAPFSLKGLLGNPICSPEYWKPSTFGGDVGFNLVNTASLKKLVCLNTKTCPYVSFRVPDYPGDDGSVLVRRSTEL

[15] = biological target: T1, Transient receptor potential cation channel subfamily V member 1; experiment: Agonist activity at TRPV1; format: functional
[16] = Prodrug activation in C57BL/6 mouse CSF assessed as formation of arachidonoyl-4-aminoantipyrin at 600 mg/kg, po administered daily measured after 120 hrs; format: organism-based, Cerebrospinal fluid; parameters: dose 600 mg/kg, route oral; conditions: in vivo
How it was run: (§6)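 Dipyrone was given in the drinking water, and mice were killed on day 2 (48 h) or day 5 (120 h) under isoflurane. Tissue was extracted with diisopropyl ether/ethyl acetate 1:3, dried and taken up in acetonitrile/water 9:1. The amides were measured by LC-MS/MS on a C18 column. Semi-quantification used external calibration with 10, 100 and 1000 pg standards.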

Brain [17] = experiment: Prodrug activation in FAAH wild type C57BL/6 mouse brain assessed as formation of arachidonoyl-4-aminoantipyrin at 600 mg/kg, po administered daily measured after 120 hrs; format: organism-based; parameters: dose 600 mg/kg, route oral; conditions: in vivo; how it was run: as §6
Spleen [18] = experiment: Prodrug activation in C57BL/6 mouse spleen assessed as formation of arachidonoyl-4-aminoantipyrin at 600 mg/kg, po administered daily measured after 120 hrs; format: organism-based; parameters: dose 600 mg/kg, route oral; conditions: in vivo; how it was run: as §6
Spleen [19] = experiment: Prodrug activation in C57BL/6 mouse spleen assessed as formation of arachidonoyl-4-methylaminoantipyrin at 600 mg/kg, po administered daily measured after 120 hrs; format: organism-based; parameters: dose 600 mg/kg, route oral; conditions: in vivo; how it was run: as §6
Spleen [20] = experiment: Prodrug activation in C57BL/6 mouse spleen assessed as formation of arachidonoyl-4-methylaminoantipyrin at 600 mg/kg, po administered daily measured after 48 hrs; format: organism-based; parameters: dose 600 mg/kg, route oral; conditions: in vivo; how it was run: as §6
Spleen [21] = experiment: Prodrug activation in C57BL/6 mouse spleen assessed as formation of arachidonoyl-4-aminoantipyrin at 600 mg/kg, po administered daily measured after 48 hrs; format: organism-based; parameters: dose 600 mg/kg, route oral; conditions: in vivo; how it was run: as §6
Brain [22] = experiment: Prodrug activation in FAAH wild type C57BL/6 mouse brain assessed as formation of arachidonoyl-4-methylaminoantipyrin at 600 mg/kg, po administered daily measured after 120 hrs; format: organism-based; parameters: dose 600 mg/kg, route oral; conditions: in vivo; how it was run: as §6
[23] = Prodrug activation in C57BL/6 mouse CSF assessed as formation of arachidonoyl-4-methylaminoantipyrin at 600 mg/kg, po administered daily measured after 120 hrs; format: organism-based, Cerebrospinal fluid; parameters: dose 600 mg/kg, route oral; conditions: in vivo; how it was run: as §6
[24] = Prodrug activation in C57BL/6 mouse CSF assessed as formation of arachidonoyl-4-aminoantipyrin at 600 mg/kg, po administered daily measured after 48 hrs; format: organism-based, Cerebrospinal fluid; parameters: dose 600 mg/kg, route oral; conditions: in vivo; how it was run: as §6
[25] = Prodrug activation in C57BL/6 mouse CSF assessed as formation of arachidonoyl-4-methylaminoantipyrin at 600 mg/kg, po administered daily measured after 48 hrs; format: organism-based, Cerebrospinal fluid; parameters: dose 600 mg/kg, route oral; conditions: in vivo; how it was run: as §6
Brain [26] = experiment: Prodrug activation in FAAH wild type C57BL/6 mouse brain assessed as formation of arachidonoyl-4-aminoantipyrin at 600 mg/kg, po administered daily measured after 48 hrs; format: organism-based; parameters: dose 600 mg/kg, route oral; conditions: in vivo; how it was run: as §6
Brain [27] = experiment: Prodrug activation in FAAH wild type C57BL/6 mouse brain assessed as formation of arachidonoyl-4-methylaminoantipyrin at 600 mg/kg, po administered daily measured after 48 hrs; format: organism-based; parameters: dose 600 mg/kg, route oral; conditions: in vivo; how it was run: as §6

T1 sequence (Q8NER1 whole entry): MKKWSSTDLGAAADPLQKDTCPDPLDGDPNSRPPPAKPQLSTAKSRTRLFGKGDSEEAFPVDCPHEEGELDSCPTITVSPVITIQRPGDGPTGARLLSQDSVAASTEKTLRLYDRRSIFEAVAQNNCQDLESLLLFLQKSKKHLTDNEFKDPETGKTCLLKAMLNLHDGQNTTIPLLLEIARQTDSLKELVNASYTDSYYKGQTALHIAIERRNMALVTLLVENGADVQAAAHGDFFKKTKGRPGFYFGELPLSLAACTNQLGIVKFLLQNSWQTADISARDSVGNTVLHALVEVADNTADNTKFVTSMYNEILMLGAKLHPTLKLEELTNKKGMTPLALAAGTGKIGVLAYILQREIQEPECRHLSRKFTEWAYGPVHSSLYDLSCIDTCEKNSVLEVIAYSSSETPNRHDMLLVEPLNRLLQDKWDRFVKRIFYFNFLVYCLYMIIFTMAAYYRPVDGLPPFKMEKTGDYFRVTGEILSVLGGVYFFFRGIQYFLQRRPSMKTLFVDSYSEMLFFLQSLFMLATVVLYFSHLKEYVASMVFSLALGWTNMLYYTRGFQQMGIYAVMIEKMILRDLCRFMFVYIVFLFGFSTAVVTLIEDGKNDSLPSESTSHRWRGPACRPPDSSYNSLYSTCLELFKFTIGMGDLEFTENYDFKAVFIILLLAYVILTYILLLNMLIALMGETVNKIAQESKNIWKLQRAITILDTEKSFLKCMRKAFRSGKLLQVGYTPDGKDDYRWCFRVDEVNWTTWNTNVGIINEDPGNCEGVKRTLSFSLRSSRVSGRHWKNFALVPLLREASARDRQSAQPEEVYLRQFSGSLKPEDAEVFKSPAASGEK

CCCCC/C=C\C/C=C\C/C=C\C/C=C\CCCC(=O)Nc1c(C)n(C)n(-c2ccccc2)c1=O
inhibition [1]: inactive | Ki (Cannabinoid receptor 2): 5.4 µM | inhibition (Mus musculus [2]): inactive | Ki (Cannabinoid receptor 1): 2.9 µM

CCCCC/C=C\C/C=C\C/C=C\C/C=C\CCCC(=O)N(C)c1c(C)n(C)n(-c2ccccc2)c1=O
Ki (Cannabinoid receptor 2): 3 µM | inhibition (Mus musculus [3]): Active | inhibition (Mus musculus [4]): Dose-dependent effect | IC50 [5]: 13.2 µM | Ratio IC50 (Mus musculus [6]): > 200 | Ki (Cannabinoid receptor 1): 7.8 µM | IC50 (Mus musculus [7]): 0.107 µM | inhibition (Mus musculus [8]): Dose-dependent effect | IC50 [9]: 5.2 µM | IC50 (Mus musculus [10]): 0.355 µM | inhibition (Mus musculus [11]): 30% | IC50 [12]: 0.058 µM

Cc1c(N)c(=O)n(-c2ccccc2)n1C [AMPYRONE]
IC50 [13]: 1000 µM | IC50 [14]: 1000 µM

CCCCC/C=C\C/C=C\C/C=C\C/C=C\CCCC(=O)Nc1ccc(O)cc1
EC50 [15]: 0.026 µM

Cc1c(N(C)CS(=O)(=O)[O-])c(=O)n(-c2ccccc2)n1C.[Na+] [DIPYRONE SODIUM]
Drug metabolism [16]: Active | Drug metabolism (Brain [17]): Active | Drug metabolism (Spleen [18]): Active | Drug metabolism (Spleen [19]): Active | Drug metabolism (Spleen [20]): Active | Drug metabolism (Spleen [21]): Active | Drug metabolism (Brain [22]): Active | Drug metabolism [23]: Active | Drug metabolism [24]: Active | Drug metabolism [25]: Active | Drug metabolism (Brain [26]): Active | Drug metabolism (Brain [27]): Active
